High-throughput results (PubChem)
In the library only some 3.7% were active in any assay of this set; here they are far more common.
hERG protect = hERG rescue from dofetilide block, primary screen, cell-based, CHO-hERG, FluxOR thallium flux, dofetilide IC70; activation (rescue from dofetilide block), less the hit threshold, % at 10 µM; 310,000 tested, 0.51% active; dofetilide IC70 present;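 active = activation above the mean of controls blocked by dofetilide plus 5 SD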;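 note: thallium influx through hERG after potassium depolarization seen as dye fluorescence rise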
KCNQ1 inh = inhibitors of human KCNQ1 channel, primary screen, cell-based, thallium flux, high-throughput | AID 2642, 2010 | Potassium voltage-gated channel subfamily KQT member 1 (Homo sapiens), P51787 | B-score at 10 µM | CHO-K1 KCNQ1, FluxOR thallium flux fluorescence; active compounds read high | 310,000 tested, 1.3% active;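 active = compounds whose thallium flux B-score, printed positive for inhibition, exceeds three library SD while starting fluorescence stays within three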;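 note: channel opened by potassium depolarization with thallium stimulus after 20 min compound exposure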
Kir21 block = inhibitors of mouse Kir2.1 inward-rectifier potassium channel | Inward rectifier potassium channel 2 (Mus musculus), P35561 | HEK293-Kir2.1, FluxOR thallium flux fluorescence; active compounds read low | B-score at 10 µM | 310,000 tested, 0.85% active;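 active = fluorescence ratio B-score at or below minus 3 SD of library scores, with starting-brightness B-score within 2 SD, cut at about -4.2 in these data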;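 note: channel flux triggered by added potassium and thallium sulfate stimulus; B-score of peak minus minimum fluorescence over baseline after thallium stimulus; more negative B-score means stronger Kir2.1 block with less thallium influx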
KCNQ1 pot = potentiators or activators of KCNQ1 channel, primary screen, cell-based, thallium flux, high-throughput; Potassium voltage-gated channel subfamily KQT member 1 (Homo sapiens), P51787; CHO-K1 KCNQ1, thallium flux FluxOR fluorescence; active compounds read high; B-score at 10 µM; 310,000 tested, 0.35% active;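 active = fluorescence ratio B-score, a plate-corrected score, at least three library SD, with initial intensity B-score within 5 SD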
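System: CHO-K1 cells stably expressing KCNQ1 / Medium: assay buffer for compound exposure, DMSO matched across wells / Reagent: thallium- and potassium-containing depolarizing buffer / Compound: one concentration, matched DMSO / Incubation: 20 min compound pretreatment at room temperature / Measured by: kinetic FluxOR fluorescence, 10 s baseline plus 110 s post-stimulus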
KCNK3 inh = human KCNK3 channel inhibitors, primary screen, CHO cells, FluxOR thallium flux, B-score | FluxOR fluorescence; active compounds read low | B-score at 10 µM | 340,000 tested, 0.84% active | AID 602410, 2012;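 active = B-score under library mean minus 4 SD, starting fluorescence ratio at most library mean plus 5 SD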;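 note: more negative B-score means stronger inhibition of thallium flux through KCNK3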
Target sequence (O14649 whole entry, looked up): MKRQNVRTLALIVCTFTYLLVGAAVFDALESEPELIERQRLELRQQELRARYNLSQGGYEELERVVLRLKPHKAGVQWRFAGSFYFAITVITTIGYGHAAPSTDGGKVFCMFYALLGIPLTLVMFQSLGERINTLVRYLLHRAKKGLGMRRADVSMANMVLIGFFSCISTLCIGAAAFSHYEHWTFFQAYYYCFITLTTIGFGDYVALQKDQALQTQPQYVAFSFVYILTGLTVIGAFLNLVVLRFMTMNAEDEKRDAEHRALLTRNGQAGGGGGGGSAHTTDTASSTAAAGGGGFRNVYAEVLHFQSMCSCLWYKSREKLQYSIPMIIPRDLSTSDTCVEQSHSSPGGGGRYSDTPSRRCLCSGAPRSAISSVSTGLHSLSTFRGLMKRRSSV
KCNK9 block = KCNK9 potassium channel inhibitors, primary screen, HEK293 cells, thallium flux | Potassium channel subfamily K member 9 (Homo sapiens), Q9NPC2 | FluxOR thallium flux fluorescence; active compounds read low | B-score at 10 µM | 310,000 tested, 1.2% active | AID 488922, 2010;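 active = ratio B-score over 3 SD below the library mean, with starting fluorescence within 5 SD of its mean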;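 note: negative B-score means less thallium flux so channel inhibition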
KCNK3 inh conf = retest of human KCNK3 channel inhibitors, confirmation, CHO cells, FluxOR thallium flux, triplicate; FluxOR fluorescence; 0% buffer, 100% carvedilol maximal block; 2,400 tested, 99% active; ratio percent of control, % at 10 µM; shares compounds with KCNK3 inh;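 active = ratio percent of control, averaged over triplicates, above buffer control mean plus 5 SD, cut at about 64% in these data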;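 note: ratio is the fluorescence rise from min to max over baseline after thallium stimulus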
KCNK3 uninduced = thallium flux inhibition in non-induced cells, primary screen, counter-screen for KCNK3 inhibitor project, cell-based, non-induced KCNK3 line, FluxOR thallium, triplicate | shares compounds with KCNK3 inh | thallium flux ratio (lower = more inhibition) at 10 µM | AID 651747, 2012 | 2,400 tested, 40% active | non-induced KCNK3 parental cells; active compounds read low;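 active = thallium flux ratio, averaged over three wells, more than 5 SD below the buffer control mean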;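 note: host cells are CHO cells without KCNK3 induction; ratio is peak minus trough fluorescence over baseline then normalized to buffer controls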
* = called active by the depositor; i = inactive; . = no result shown.

SMILES	hERG protect	KCNQ1 inh	Kir21 block	KCNQ1 pot	KCNK3 inh	KCNK9 block	KCNK3 inh conf	KCNK3 uninduced
CC(C)Sc1nc(N2CCCC2)c2c(c1C#N)CC(C)(C)OC2	-9.4	i	-1.2	i	-10*	i	118.3*	0.135*
Cc1ccc(C)c(NC(=O)c2nc(-c3ccccc3)n(-c3ccccc3)n2)c1	-10.7	i	0.24	i	i	i	.	.
CC(=O)c1ccc(N(CC(=O)NC2CCS(=O)(=O)C2)S(=O)(=O)c2ccc(Cl)cc2)cc1 (stereo not drawn)	.	.	.	.	i	.	.	.
CC(C)c1nc(CNC(=O)C2CCC(=O)N(CCc3cccc(F)c3)C2)cs1 (stereo not drawn)	-4.1	i	0.45	i	-11*	i	77.3*	i
CC(C)(CNC(=S)NCCc1ccccc1)CNC(=S)NCCc1ccccc1	-18.6	14*	1.79	i	-9.35*	i	116.0*	0.104*
Cc1ccc2c(CN(C)Cc3cccc(Cl)c3)cc(=O)oc2c1C	-7.8	i	0.04	i	-8.73*	i	126.3*	i
CCCCC1(c2ccc(F)cc2)NC(=O)N(CC(=O)Nc2ccc(N3CCOCC3)cc2)C1=O (stereo not drawn)	.	.	.	.	i	.	.	.
Cc1ccc(N2CCN(c3ncccc3[N+](=O)[O-])CC2)c(C)c1	-4.7	i	0.56	i	-8.8*	i	108.3*	0.152*
Cc1ccc(CSc2nnc(CCCCCNC(=O)OC(C)(C)C)o2)cc1	-8.5	i	-3.07	i	i	i	.	.
CC1=NN(C(=O)CSCc2ccccc2)C(O)(c2ccc(F)cc2)C1 (stereo not drawn)	-5.2	i	-1.23	i	-9.22*	-6.88*	94.7*	i
O=C(O)C1Nc2ccc(Br)cc2C2C=CCC12 (stereo not drawn)	-5.4	i	0.66	i	i	i	.	.
Cc1ccc(NC(=O)c2cc(C)nc3ccccc23)c(Br)c1	0.8	i	-0.51	i	-10.2*	-7.99*	94.0*	i
O=[N+]([O-])c1ccc(S(=O)(=O)Nc2nc3ccccc3nc2Nc2ccccc2)cc1	-8.8	i	1.39	i	-11.3*	i	106.7*	i
O=S(=O)(c1ccc(-c2ccon2)s1)N1CCN(c2ccccn2)CC1	-2.8	i	-0.8	i	i	i	.	.
CN1CCN(C2Cc3cc(F)ccc3Sc3ccc(Cl)cc32)CC1 (stereo not drawn)	-14.2	i	-1.8	i	-10.1*	i	113.7*	i
CCOC(=O)N1CCN(c2nc3ccc(C(=O)c4ccccc4)cc3n3cnnc23)CC1	-9.6	i	1.34	i	-11*	i	83.0*	i
CCCS(=O)(=O)c1c(S(=O)(=O)CCC)c2ccc(C(N)=O)cn2c1C(=O)c1ccc(F)cc1	-9.1	i	0.5	i	-11.9*	-7.41*	91.0*	i
O=C(O)CCC(=O)N1CCN(c2cccc(Cl)c2)CC1	-10.3	i	0.81	i	i	i	.	.
O=C(COC(=O)c1cc([N+](=O)[O-])ccc1N1CCOCC1)Nc1c(Cl)cccc1C(F)(F)F	-8.6	i	-1.39	i	i	i	.	.
Oc1oc(-c2ccc(Br)cc2)nc1/C=N/c1ccccn1	-6.8	i	0.11	i	i	i	.	.
COC(=O)c1cccc(N2C(=O)C(Cl)=C(N3CCOCC3)C2=O)c1	-1.0	i	0.99	i	-9.73*	i	66.7*	i
Cc1cccnc1NC(=O)Cn1nc(-c2ccccc2)oc1=S	-10.5	i	-0.02	i	i	i	.	.
